Measurements from article PMC4229392 (Investigational new drugs, 2014).
Values joined by “and” are separate entries in the source; they are usually repeats but may differ in a detail not shown here. Identical values can stand only once. “Also recorded” adds a separate entry of the source.

Columns and labels:
[1] = Plasma pharmacokinetics of alisertib ECT; format: in vivo, human; conditions: for Tmax: human, plasma
Outline: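 Adults with advanced non-haematologic cancers took oral enteric-coated tablets at 10–60 mg BID for 7 days, then 14 days off (21-day cycles). In cycle 1, plasma was sampled within 1 h before the morning dose and at 0.5–12 h post-dose on days 1 and 7. Further samples were taken 12–132 h after the day 7 evening dose. A validated LC-MS/MS assay and non-compartmental analysis were used. Geometric means were reported only for cohorts of at least 2 patients.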

[2] = Urine PK, renal clearance of alisertib; format: in vivo, human
Outline: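 Urine was collected only from patients dosed at 40 mg BID or higher. Samples were taken pre-dose on day 1 and pooled over 0–12 h after the day 7 morning dose of the 7-day oral BID course. Renal clearance was derived from the day 7 collection in 12 patients (10 at 50 mg BID, 2 at 60 mg BID). Quantitation was by LC-MS/MS.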

[3] = system: advanced, non-hematologic malignancies; experiment: Antitumor activity by RECIST version 1.1; format: in vivo, human
[4] = system: patients with advanced, non-hematologic malignancies
[5] = cited from earlier work
[6] = system: AAK inhibition in xenograft models; conditions: cited from earlier work
[7] = acidic solution; preclinical evaluations; cited from earlier work
[8] = steady-state (day 7), ECT, 20 mg BID (n = 3)
[9] = steady-state (day 7), ECT, 40 mg BID (n = 3)
[10] = steady-state (day 7), ECT, 50 mg BID (n = 11)
[11] = steady-state (day 7), ECT, 60 mg BID (n = 2)
[12] = human, in vivo, 7 days of each 21-day cycle

SMILES: COc1cc(Nc2ncc3c(n2)-c2ccc(Cl)cc2C(c2c(F)cccc2OC)=NC3)ccc1C(=O)O [alisertib]
- Overall mean peak/trough ratio ([1]; BID dosing, all doses): 2.2
- Geometric mean steady-state trough concentration ([1]; RP2D of 50 mg BID, ECT): > 1 µM
- Accumulation ratio ([1]; following BID dosing, all doses): 2.4
- Tmax ([1]; oral, 40 mg, Median Tmax (range), steady-state (day 7), ECT, 40 mg BID (n = 3)): 3 h
- Tmax ([1]; oral, 50 mg, Median Tmax (range), steady-state (day 7), ECT, 50 mg BID (n = 11)): 2.4 h
- Tmax ([1]; oral, 60 mg, Median Tmax (range), steady-state (day 7), ECT, 60 mg BID (n = 2)): 2.8 h
- Tmax ([1]; po, Overall median Tmax, oral ECT, all doses, range 0–11): ~3 h
- Dose dependence of systemic exposure ([1]; steady-state (day 7), 10–60 mg BID): increased with increasing doses
- Mean accumulation ratio (SD) [1, 8]: 3.0 (1.0)
- Mean peak/trough ratio (SD) [1, 8]: 2.1 (0.7)
- Mean accumulation ratio (SD) [1, 9]: 2.3 (0.4)
- Mean peak/trough ratio (SD) [1, 9]: 2.3 (1.4)
- Mean accumulation ratio (SD) [1, 10]: 2.2 (0.9)
- Mean peak/trough ratio (SD) [1, 10]: 2.3 (0.8)
- Mean accumulation ratio [1, 11]: 2.4
- Mean peak/trough ratio [1, 11]: 1.8
- Renal clearance (in words) ([2]; in vivo): negligible
- Renal clearance as share of apparent oral clearance ([2]; urine 0 to 12 h postdose day 7, 12 patients (50 and 60 mg BID)): less than 0.1%
- Patients with stable disease ([3]; 16 response-evaluable patients): Nine patients achieved stable disease; also recorded: Nine patients had stable disease
- Responses by RECIST ([3]; 16 response-evaluable patients): No responses by RECIST were observed; also recorded: no complete or partial responses by RECIST were observed
- Patients completing treatment for symptomatic deterioration ([3]; N = 24): 21%
- Duration of stable disease, individual patients ([3]; censored observations (*)): 3.98 months and 1.28 months and 5.45 months and 6.93 months
- Duration of stable disease, individual patients ([3]; not censored): 5.59 months and 2.56 months and 3.48 months and 3.15 months and 8.31 months
- Patients with drug-related SAEs in the MTD cohort ([4]; 50 mg BID): 4 patients
- Patients who died during the first treatment cycle ([4]; 50 mg starting dose, not considered related to alisertib): 2 patients
- Maximum tolerated dose (MTD) ([4]; ECT, × 7 days in a 21-day cycle): 50 mg BID
- Patients in whom dose reductions were necessary ([4]; human, in vivo): 21%
- Patients who discontinued treatment due to AEs ([4]; human, in vivo): 29%
- Patients with any grade of drug-related central nervous system (CNS) AEs ([4]; human, in vivo): 33%
- Patients with cycle 1 dose-limiting toxicity (grade 4 febrile neutropenia) ([4]; human, in vivo): 1 of 13
- Patients with dose reduction for neutropenia ([4]; human, in vivo): 13%
- Patients with dose reduction for thrombocytopenia ([4]; human, in vivo): 8%
- Patients with drug-related CNS AE dizziness ([4]; human, in vivo): 2 n
- Patients with drug-related CNS AE hypersomnia ([4]; human, in vivo): 5 n
- Patients with drug-related CNS AE memory impairment ([4]; human, in vivo): 3 n
- Patients with drug-related grade 3 or higher gastrointestinal AEs ([4]; human, in vivo): 25%
- Patients with drug-related grade 3 or higher hematologic AEs ([4]; human, in vivo): 50%
- Patients with drug-related neutropenia ([4]; human, in vivo): 50%
- Patients with treatment-related fatigue ([4]; human, in vivo): 33%
- Alopecia, all-grade treatment-related AE ([4]; human, in vivo, 7 days): 10 (42) n (%)
- Anemia, all-grade treatment-related AE ([4]; human, in vivo, 7 days): 3 (13) n (%)
- Decreased appetite, all-grade treatment-related AE ([4]; human, in vivo, 7 days): 5 (21) n (%)
- Diarrhea, all-grade treatment-related AE ([4]; human, in vivo, 7 days): 10 (42) n (%)
- Diarrhea, grade ≥3 treatment-related AE ([4]; human, in vivo, 7 days): 2 (8) n (%)
- Fatigue, all-grade treatment-related AE ([4]; human, in vivo, 7 days): 8 (33) n (%)
- Fatigue, grade ≥3 treatment-related AE ([4]; human, in vivo, 7 days): 2 (8) n (%)
- Febrile neutropenia, all-grade treatment-related AE ([4]; human, in vivo, 7 days): 3 (13) n (%)
- Febrile neutropenia, grade ≥3 treatment-related AE ([4]; human, in vivo, 7 days): 3 (13) n (%)
- Hypersomnia, all-grade treatment-related AE ([4]; human, in vivo, 7 days): 5 (21) n (%)
- Leukopenia, grade ≥3 treatment-related AE ([4]; human, in vivo, 7 days): 9 (38) n (%)
- Memory impairment, all-grade treatment-related AE ([4]; human, in vivo, 7 days): 3 (13) n (%)
- Nausea, grade ≥3 treatment-related AE ([4]; human, in vivo, 7 days): 2 (8) n (%)
- Neutropenia, all-grade treatment-related AE ([4]; human, in vivo, 7 days): 12 (50) n (%)
- Neutropenia, grade ≥3 treatment-related AE ([4]; human, in vivo, 7 days): 11 (46) n (%)
- Oral candidiasis, all-grade treatment-related AE ([4]; human, in vivo, 7 days): 4 (17) n (%)
- Recommended phase 2 dose (RP2D) ([4]; human, in vivo, 7 days): 50 mg BID
- Severity of CNS AEs (hypersomnia, memory loss, dizziness) ([4]; human, in vivo, 7 days): 1–2 grade
- Stomatitis, all-grade treatment-related AE ([4]; human, in vivo, 7 days): 10 (42) n (%)
- Stomatitis, grade ≥3 treatment-related AE ([4]; human, in vivo, 7 days): 2 (8) n (%)
- Thrombocytopenia, all-grade treatment-related AE ([4]; human, in vivo, 7 days): 4 (17) n (%)
- Vomiting, all-grade treatment-related AE ([4]; human, in vivo, 7 days): 5 (21) n (%)
- Vomiting, grade ≥3 treatment-related AE ([4]; human, in vivo, 7 days): 2 (8) n (%)
- Leukopenia, all-grade treatment-related AE [4, 12]: 10 (42) n (%)
- Nausea, all-grade treatment-related AE [4, 12]: 10 (42) n (%)
- Tolerability of dose level ([4]; in vivo): poorly tolerated
- Estimated relative bioavailability (geometric mean ratio of steady state alisertib AUC0-τ) of ECT in reference to PIC ([5]; 40 mg BID for 7 days, n = 14, 90% CI: 74.4–108.8%): 90%
- Systemic exposures of ECT formulation compared with PIC formulation ([5]; relative bioavailability analysis of phase 1 data): generally similar
- Concentration associated with saturating levels of pharmacodynamic (PD) activity ([6]; murine xenograft studies): 1 µM
- Concentration associated with AAK inhibition and antitumor activity ([6]; preclinical xenograft models): 1 µM
- Solubility (in words) [7]: reduced solubility in acidic solution
